Measurements published in ChEMBL document CHEMBL1687907, “Incorporation of a bioactive reverse-turn heterocycle into a peptide template using solid-phase synthesis to probe melanocortin receptor selectivity and ligand conformations by 2D 1H NMR” (J Med Chem, 2011).
pEC50: −log10 of the molar value. Activity calls are given as the source filed them. No cut-off for these calls is given here.

Key:
Type in all cases: functional, cell-based
[1] = biological target: Melanocyte-stimulating hormone receptor (Mus musculus, UniProt Q01727); assay: Agonist activity at mouse melanocortin 1 receptor expressed in HEK293 cells after 48 hrs by cAMP based beta-galactosidase reporter gene assay
Melanocyte-stimulating hormone receptor, sequence (Q01727 whole entry): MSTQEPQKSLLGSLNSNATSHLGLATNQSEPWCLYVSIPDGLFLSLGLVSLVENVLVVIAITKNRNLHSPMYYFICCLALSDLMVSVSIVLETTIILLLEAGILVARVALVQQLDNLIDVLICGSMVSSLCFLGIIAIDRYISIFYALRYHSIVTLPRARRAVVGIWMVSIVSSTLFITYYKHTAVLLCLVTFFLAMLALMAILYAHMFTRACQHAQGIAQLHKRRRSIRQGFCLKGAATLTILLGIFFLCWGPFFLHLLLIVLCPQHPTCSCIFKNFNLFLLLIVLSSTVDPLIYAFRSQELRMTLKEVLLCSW

[2] = biological target: Melanocortin receptor 5 (Mus musculus, UniProt P41149); assay: Agonist activity at mouse melanocortin 5 receptor expressed in HEK293 cells after 48 hrs by cAMP based beta-galactosidase reporter gene assay
Melanocortin receptor 5, sequence (P41149 whole entry): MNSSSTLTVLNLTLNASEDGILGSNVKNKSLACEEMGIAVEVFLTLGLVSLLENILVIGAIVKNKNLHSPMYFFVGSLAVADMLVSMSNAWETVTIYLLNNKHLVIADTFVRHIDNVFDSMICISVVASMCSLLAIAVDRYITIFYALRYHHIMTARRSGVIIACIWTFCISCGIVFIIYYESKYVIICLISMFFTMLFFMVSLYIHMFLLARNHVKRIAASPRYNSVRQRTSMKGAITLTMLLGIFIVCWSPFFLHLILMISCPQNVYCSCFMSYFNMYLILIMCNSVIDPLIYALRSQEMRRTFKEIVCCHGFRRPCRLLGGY

[3] = biological target: Melanocortin receptor 4 (Mus musculus, UniProt P56450); assay: Agonist activity at mouse melanocortin 4 receptor expressed in HEK293 cells after 48 hrs by cAMP based beta-galactosidase reporter gene assay
Melanocortin receptor 4, sequence (P56450 whole entry): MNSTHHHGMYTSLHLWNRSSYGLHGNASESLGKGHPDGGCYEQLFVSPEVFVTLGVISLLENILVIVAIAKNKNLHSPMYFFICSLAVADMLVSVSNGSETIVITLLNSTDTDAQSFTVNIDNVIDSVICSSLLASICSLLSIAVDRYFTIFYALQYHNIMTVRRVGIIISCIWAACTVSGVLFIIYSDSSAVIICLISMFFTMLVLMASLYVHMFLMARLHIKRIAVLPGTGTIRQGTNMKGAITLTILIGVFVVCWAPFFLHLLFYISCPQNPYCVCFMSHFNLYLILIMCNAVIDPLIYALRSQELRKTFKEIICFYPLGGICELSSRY

[4] = biological target: Melanocortin receptor 3 (Mus musculus, UniProt P33033); assay: Agonist activity at mouse melanocortin 3 receptor expressed in HEK293 cells after 48 hrs by cAMP based beta-galactosidase reporter gene assay
Melanocortin receptor 3, sequence (P33033 whole entry): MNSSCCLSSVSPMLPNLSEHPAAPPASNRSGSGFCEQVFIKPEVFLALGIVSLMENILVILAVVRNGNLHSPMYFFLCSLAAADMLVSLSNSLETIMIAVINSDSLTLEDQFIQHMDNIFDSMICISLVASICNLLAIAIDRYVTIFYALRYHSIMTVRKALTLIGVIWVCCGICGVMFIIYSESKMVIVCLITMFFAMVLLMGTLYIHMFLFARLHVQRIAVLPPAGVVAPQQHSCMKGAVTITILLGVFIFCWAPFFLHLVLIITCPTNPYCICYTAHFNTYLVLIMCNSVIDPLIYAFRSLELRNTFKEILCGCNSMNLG

[5] = biological target: Melanocortin receptor 3 (Mus musculus) (UniProt P33033); assay: Agonist activity at mouse melanocortin 3 receptor expressed in HEK293 cells at 100 uM after 48 hrs by cAMP based beta-galactosidase reporter gene assay
Melanocortin receptor 3 (Mus musculus), sequence (P33033 whole entry): as above
In short: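 HEK-293 cells stably expressing mouse MC3R were CRE/β-galactosidase reporter transfected and stimulated 48 h later for 6 h in IBMX/BSA DMEM. Peptide concentrations reached 100 µM. ONPG read at OD405, normalized to protein and forskolin.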

Row | pEC50 [1] | pEC50 [2] | pEC50 [3] | pEC50 [4] | Activity [5] | Compound
1 | 6.79 | 6.47 | 6.19 | 5.12 |  | CC(=O)N[C@@H](Cc1cnc[nH]1)C(=O)N[C@H](Cc1ccccc1)C(=O)N[C@@H]1CSCC(=O)N([C@@H](Cc2c[nH]c3ccccc23)C(N)=O)C[C@H](CCCN=C(N)N)NC1=O
2 |  |  |  |  | inactive | C[C@@H]1NC(=O)[C@H](CC(N)=O)NC(=O)[C@H](Cc2c[nH]c3ccccc23)NC(=O)[C@H](CCCNC(=N)N)NC(=O)[C@@H](Cc2ccccc2)N2C[C@H](Cc3cnc[nH]3)NC(=O)[C@@H](CSCC2=O)NC(=O)[C@@H](NC(=O)[C@@H](N)Cc2ccc(O)cc2)CSSC[C@@H](C(=O)N[C@@H](Cc2ccc(O)cc2)C(N)=O)NC(=O)[C@H](Cc2ccccc2)NC1=O
3 | 9.46 | 8.64 | 9.57 | 8.70 |  | C[C@@H]1NC(=O)[C@H](CC(N)=O)NC(=O)[C@H](Cc2c[nH]c3ccccc23)NC(=O)[C@H](CCCN=C(N)N)NC(=O)[C@@H](Cc2ccccc2)NC(=O)[C@H](Cc2cnc[nH]2)NC(=O)[C@@H](NC(=O)[C@@H](N)Cc2ccc(O)cc2)CSSC[C@@H](C(=O)N[C@@H](Cc2ccc(O)cc2)C(N)=O)NC(=O)[C@H](Cc2ccccc2)NC1=O
4 |  |  |  |  | inactive | C[C@@H]1NC(=O)[C@H](CC(N)=O)NC(=O)[C@H](Cc2c[nH]c3ccccc23)NC(=O)[C@H](CCCNC(=N)N)N2C[C@@H](Cc3ccccc3)NC(=O)[C@H](CSCC2=O)NC(=O)[C@H](Cc2cnc[nH]2)NC(=O)[C@@H](NC(=O)[C@@H](N)Cc2ccc(O)cc2)CSSC[C@@H](C(=O)N[C@@H](Cc2ccc(O)cc2)C(N)=O)NC(=O)[C@H](Cc2ccccc2)NC1=O
5 | 7.48 | 7.14 | 7.07 | 6.31 |  | C[C@@H]1NC(=O)[C@H](CC(N)=O)NC(=O)[C@H](Cc2c[nH]c3ccccc23)N2C[C@H](CCCN=C(N)N)NC(=O)[C@H](CSCC2=O)NC(=O)[C@@H](Cc2ccccc2)NC(=O)[C@H](Cc2cnc[nH]2)NC(=O)[C@@H](NC(=O)[C@@H](N)Cc2ccc(O)cc2)CSSC[C@@H](C(=O)N[C@@H](Cc2ccc(O)cc2)C(N)=O)NC(=O)[C@H](Cc2ccccc2)NC1=O
6 |  |  | 5.49 |  |  | C[C@@H]1NC(=O)[C@H](CC(N)=O)NC(=O)[C@H](Cc2c[nH]c3ccccc23)NC(=O)[C@H](CCCNC(=N)N)N2C[C@@H](Cc3ccccc3)NC(=O)[C@@H](CSCC2=O)NC(=O)[C@H](Cc2cnc[nH]2)NC(=O)[C@@H](NC(=O)[C@@H](N)Cc2ccc(O)cc2)CSSC[C@@H](C(=O)N[C@@H](Cc2ccc(O)cc2)C(N)=O)NC(=O)[C@H](Cc2ccccc2)NC1=O
